# Rows were chosen to be rich in hits. Some 1.7% of all compounds tested hit in one or more screens of this group.
# PP5 inh – blocks human protein phosphatase 5 activity; purified PP5c, OMFP substrate fluorescence; inhibition, % at 6.7 µM; hit rate 0.18% among 320,000;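 active = inhibition above the campaign's mean inhibition across all tested compounds plus 3 SD, cut at about 9.5% in these data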;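 also: 0% = DMSO only and 100% = 100 µM cantharidin control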
# core dimer inh – blocks dimerization of HCV core protein. hit rate 0.33% among 300,000. AID 1899. TR-FRET GST/Flag-core106 dimerization, 1536-well. inhibition, % at 5 µM;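 active = inhibition above the mean of all tested compounds plus 3 SD, set per screening campaign, cut at about 45% in these data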
#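 Assay system: tagged HCV core106 pair (GST and Flag); medium: KF-containing HEPES buffer, pH 7.45, DTT, CHAPS, BSA; also added: Eu donor and XL665 acceptor anti-tag antibodies; dosing: 5 µM single dose; timing: compound-protein-antibody incubation 4 h at 22.5 °C; signal: TR-FRET 671 and 617 nm emission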
# PP1 inh – PP1-alpha (human) inhibition in PP5 counter-screen; P62136; purified PP1alpha, OMFP fluorescence; inhibition, % at 6.7 µM; hit rate 0.9% among 320,000; AID 2235;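 active = inhibition above the mean inhibition of all tested compounds plus 3 SD, computed separately for each screening campaign, cut at about 15% in these data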
# Target sequence (P62136 whole entry, looked up): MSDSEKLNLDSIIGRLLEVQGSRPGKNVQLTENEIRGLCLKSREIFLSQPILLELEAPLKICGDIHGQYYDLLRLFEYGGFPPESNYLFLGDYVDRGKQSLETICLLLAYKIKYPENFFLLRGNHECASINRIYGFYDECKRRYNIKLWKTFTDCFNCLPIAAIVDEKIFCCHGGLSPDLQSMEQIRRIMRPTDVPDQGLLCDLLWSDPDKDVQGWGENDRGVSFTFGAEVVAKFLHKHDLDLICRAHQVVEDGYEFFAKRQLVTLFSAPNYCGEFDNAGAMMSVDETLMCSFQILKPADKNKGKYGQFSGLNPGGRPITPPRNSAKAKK
# EBNA-1 inh – blocks EBNA-1 binding to DNA; inhibition, % at 14.8 µM; EBNA-1 DNA binding, fluorescence polarization; hit rate 0.34% among 300,000; in the data active = inhibition above about 28%
# ZTA DNA inh – counter-screen for EBNA-1 inhibitors: inhibitors of Epstein-Barr virus ZTA | inhibition, % at 11 µM | P03206 | AID 2234 | hit rate 0.15% among 320,000 | ZTA-DNA binding, fluorescence polarization; in the data active = inhibition above about 33%
# Target sequence (P03206 whole entry, looked up): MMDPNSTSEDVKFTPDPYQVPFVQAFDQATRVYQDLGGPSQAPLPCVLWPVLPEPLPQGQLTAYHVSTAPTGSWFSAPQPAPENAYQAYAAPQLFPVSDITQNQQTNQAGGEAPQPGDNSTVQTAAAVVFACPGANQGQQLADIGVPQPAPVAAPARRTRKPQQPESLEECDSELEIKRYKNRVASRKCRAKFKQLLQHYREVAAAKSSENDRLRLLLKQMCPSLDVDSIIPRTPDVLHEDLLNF
# Numbers without * were called inactive; . = not tested or not shown; + = active, no number.
SMILES,PP5 inh,core dimer inh,PP1 inh,EBNA-1 inh,ZTA DNA inh
CN(C)c1ccc2nc3ccc(=[N+](C)C)cc-3sc2c1,5.1,-92.8,-1.8,+,.
COc1ccc(S(=O)(=O)N2CCOCC2)cc1NC(=O)c1cccc(-n2cccc2)c1,0.0,64.6*,7.3,8.2,-7.5
CCN(CC)c1ccc(CNCc2cccs2)cc1,1.2,-1.6,17.4*,2.0,5.5
O=C(OCC(=O)N1CCCc2ccccc21)c1cccc(S(=O)(=O)N2CCc3ccccc32)c1,1.2,15.5,0.8,-4.2,4.8
COc1ccccc1NC(=O)c1ccc(CSc2ccccc2)o1,0.2,2.0,-2.2,8.4,5.2
COc1cc(NCCCCCCCN)c2ncccc2c1,4.1,-5.9,1.0,-7.4,6.9
C/C(=N\NC(=O)COc1ccc(C(C)(C)C)cc1)c1ccc(-n2ccnc2)cc1,4.0,1.1,15.3*,3.7,-5.5
CC(/C=C1\SC(=S)N(NC(=O)c2ccc(C)cc2)C1=O)=C\c1ccccc1,-0.2,66.5*,12.7,-0.2,-2.0
O=C1c2ccccc2C(=O)N1c1cccc(-c2csc(Nc3ccc4c(c3)OCO4)n2)c1,-2.1,49.1*,8.7,2.8,-11.5
O=C(Cc1ccc(Cl)cc1)Nc1ccc(N2CCCC2)cc1,-5.6,9.8,-1.7,-9.4,17.6
Cc1cccc(NC(=O)CN2C(=O)N/C(=C/c3cc(C)n(-c4cccnc4)c3C)C2=O)c1,-1.4,17.5,10.3,-9.9,-23.8
O=C(CCC1CCCN(Cc2ccc3c(c2)CCO3)C1)NCc1ccc(F)c(F)c1 (stereo not given),2.3,-5.3,-3.1,-5.0,-16.3
CCOc1cccc(C(=O)Nc2ccc(N3CCCC3)cc2)c1,3.7,9.5,16.2*,-1.9,7.5
O=C(Nc1nnc(SCc2ccccn2)s1)C1CC(=O)N(c2ccc(F)cc2)C1 (stereo not given),-0.3,54.7*,0.6,3.4,2.7
O=C(NC1CCN(S(=O)(=O)c2cccc([N+](=O)[O-])c2)CC1)C1CCCCC1,1.8,-4.8,16.0*,-9.9,-8.7
O=C(Nc1ccc(C(=O)NCCCN2CCN(c3ccccc3)CC2)cc1)C1=CSCCO1,0.1,-4.7,-0.6,-6.7,-14.8
CC1CN(CCc2ccccc2)c2nc3c(c(=O)n(C)c(=O)n3C)n2C1 (stereo not given),2.8,-16.6,-1.2,-21.1,-0.5
Cc1ccc(S(=O)(=O)N2[C@@H](c3ccccc3)C(C(=O)O)=CC[C@H]2c2ccc(C(C)C)cc2)cc1,4.4,19.4,15.4*,8.8,0.3
CCOP(=O)(OCC)C(NC(=O)Nc1ccc(Cl)c(Cl)c1)C(N)=O (stereo not given),0.5,-8.1,16.8*,8.3,-12.5
O=C(CN1C(=O)CCC1=O)Nc1nc(-c2nc3ccccc3s2)cs1,0.1,-7.8,-2.5,-11.6,3.9
CCc1ccc([C@@H]2CC=C(C(=O)O)[C@H](c3cccc(Cl)c3)N2S(=O)(=O)c2ccc(C)cc2)cc1,3.1,27.5,15.9*,4.2,5.7
COc1ccc(C(=O)Oc2cc3c4c(c2)C(C)=CC(C)(C)N4C(=O)C3=O)cc1OC,0.6,6.3,1.3,6.9,15.3
Cc1ccc2[nH]c(O)c(N=NC(=O)c3ccc(NS(=O)(=O)c4cccs4)cc3)c2c1,1.4,2.8,6.2,-9.3,-18.1
CC1CCCC2(C1)NC(=S)c1c(sc3c1CCCC3)N2 (stereo not given),3.8,52.7*,13.2,2.6,-18.7
C/C=C/COC(=O)c1[nH]c2c(c1C)C(=O)CC(c1ccco1)C2 (stereo not given),-0.7,53.2*,13.1,4.3,1.9
SMILES,PP5 inh,core dimer inh,PP1 inh,EBNA-1 inh,ZTA DNA inh
CNc1oc(-c2ccccc2Cl)nc1C#N,0.6,-2.2,-1.1,-2.5,8.8
Cc1ccc(S(=O)(=O)N2CCCCC2)cc1NC(=O)CSc1ncnc2ccccc12,1.5,10.6,1.3,-8.4,-12.5
COc1ccccc1NC(=O)CN1C(=O)NC2(CCCc3ccccc32)C1=O (stereo not given),-1.9,.,-2.0,.,8.0
O=C(CN1C(=O)/C(=C/c2cccc(Br)c2)SC1=S)Nc1cccnc1,2.3,11.6,-1.8,-1.0,-16.6
O=C(NC1CCCCC1)C(c1ccncc1)N(Cc1ccccc1)C(=O)c1ccc(-c2ccccc2)[nH]1 (stereo not given),0.5,13.8,15.6*,4.4,6.8
Cc1ccc(-c2csc(NC(=O)c3ccno3)n2)cc1,0.2,61.9*,4.9,-3.9,-7.5
Cc1cccc(N2CC(C(=O)Nc3nnc(SCC(=O)Nc4nccs4)s3)CC2=O)c1 (stereo not given),2.9,50.1*,-1.4,17.6,-2.8
Fc1ccc2[nH]c3c(NCc4ccccc4)ncnc3c2c1,-4.8,-13.6,0.1,-1.7,-11.6
C#Cc1ccc([C@@H]2C=C(C(=O)NCc3ccccc3)O[C@H](OCCCCO)C2)cc1,5.2,51.6*,8.4,-8.0,-2.2
O=C(Nc1ccccn1)c1ccc(Cl)s1,-1.0,-5.3,-2.6,5.6,-6.4
NNC(=O)c1ccc(CSc2n[nH]c(=O)[nH]c2=O)cc1,-0.7,-1.4,16.0*,6.7,7.5
COc1ccc(-n2c(SCC(=O)C(C)(C)C)nc3c(sc(=S)n3-c3ccccc3)c2=O)c(OC)c1,2.5,15.2,15.6*,-3.5,12.1
CCCCN1C(=O)c2ccc(C(=O)NC3=NCCS3)cc2C1=O,1.8,-0.7,-0.1,-11.6,4.8
Cc1ccc(CNC(=O)c2ccc(N3CCC4(CC3)CC(c3ccccc3)=NO4)c(NC(=O)c3ccc(Cl)c([N+](=O)[O-])c3)c2)cc1,0.1,34.6,15.4*,7.6,14.7
O=C(/C=C/c1ccco1)NC(=S)Nc1cccc(-c2nc3ccccc3o2)c1,0.2,56.0*,11.7,12.6,15.3
O=C(Nc1nnc(SCC(=O)N2CCOCC2)s1)C1CC(=O)N(c2ccc(F)cc2)C1 (stereo not given),2.2,53.3*,-0.1,2.5,1.8
CC(=O)N(CCc1ccccc1)Cc1cc2ccc(C)c(C)c2[nH]c1=O,4.6,4.8,-1.6,-12.2,-20.3
COC(=O)c1ccc(C2Nc3ccc(/C(C)=N/NC(=O)C(OC)c4ccccc4)cc3C3C=CCC32)cc1 (stereo not given),3.2,45.8,20.6*,-5.9,-0.5
Cc1cc(C)cc(N2CCCn3c2nc2c3c(=O)[nH]c(=O)n2C)c1,-1.3,12.9,1.6,2.2,9.1
CC(=O)NS(=O)(=O)c1ccc(NC(=S)NC(=O)Cc2ccccc2)cc1,-2.0,-3.6,-6.4,-13.0,-7.8
NC(=O)c1c(NC(=O)C2c3ccccc3Oc3ccccc32)sc2c1CCCCC2,2.1,50.4*,7.9,-6.5,14.7
O=C(C(=O)N1CCN(c2ccc(F)cc2)CC1)c1cn(CC(=O)N2CCOCC2)c2ccccc12,0.7,6.7,-3.2,3.8,5.2
O=C(O)COc1cccc(/C=C2/SC(=S)N(Cc3ccccc3)C2=O)c1,-0.5,55.5*,12.9,26.2,11.0
CCOC(=O)c1c(-c2ccc(C)o2)csc1NC(=O)CSc1nnc(C)s1,5.2,4.8,1.5,-10.2,-5.6

# High-throughput results: PubChem BioAssay, The Scripps Research Institute Molecular Screening Center
